Data set [1] relates to Leptinotarsa decemlineata. Description: Antifeedant effect against Leptinotarsa decemlineata assessed as feeding reduction at 100 ug/cm2 relative to control. Also on record: scale not given: the % may be the effect or the level left. Format: functional. A digest of the protocol:
(§1)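 Choice test on leaf disks using adult L. decemlineata or newly emerged fifth-instar S. littoralis larvae. Five to 10 plates per treatment, three insects each. Uneaten leaf-disk area was measured by scanner. %FR = [1 − (treatment/control consumption)] × 100 per arena. Where FR exceeded 50%, EC50 was taken from linear regression of %FR on log dose.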

Data set [2] relates to Leptinotarsa decemlineata. Description: Antifeedant effect against Leptinotarsa decemlineata assessed as feeding reduction. Format: functional, organism-based. A digest of the protocol: as §1
In data set [3] the test system is Spodoptera littoralis. Put plainly: Antifeedant effect against Spodoptera littoralis L6 larvae assessed as relative growth rate at 10 ug, po after 72 hrs. Format: functional. Summed up:
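Preweighed, newly emerged S. littoralis L6 larvae (20 per experiment) were orally cannulated with 10 µg in 2 µL DMSO; controls got solvent alone. Relative consumption and growth rates were calculated at 72 h on a dry-weight basis. Log-transformed weights were analysed by ANOVA with LSD tests.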

Data set [4] concerns Salmonella typhimurium. Description: Mutagenic activity in Salmonella Typhimurium TA98 assessed as number of revertants at 50 ug/plate in absence of Wistar rat S9 liver homogenate. Format: toxicity, organism-based. Conditions: salmonella enterica subsp. enterica serovar typhimurium. A digest of the protocol:
(§2)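 Salmonella/microsome plate test (Ames) in strain TA98, with genetic markers and spontaneous revertant counts verified routinely. Run with and without S9 mix, the S9 being liver postmitochondrial supernatant from male Wistar rats of about 200 g. Doses ran from 0.01 to 100 µg/plate. Revertants are the mean of triplicate plates with standard error. Positive controls were 0.5 µg 4-nitroquinoline-N-oxide without S9 and 15 µg 2-aminoanthracene with S9.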

The subject of data set [5] is Salmonella typhimurium. Put plainly: Mutagenic activity in Salmonella Typhimurium TA98 assessed as number of revertants at 0.01 ug/plate in presence of Wistar rat S9 liver homogenate. Format: toxicity, organism-based, Liver S9 fraction. Conditions: salmonella enterica subsp. enterica serovar typhimurium. A digest of the protocol:
(§3)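 Salmonella/microsome plate test, with or without S9 from livers of male Wistar rats (~200 g). Strain markers and spontaneous revertant counts were routinely verified. Revertants are reported as mean ± standard error of triplicate plates. Strain-specific positive controls were used, with 2-aminoanthracene for all strains when S9 was present.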

Data set [6] relates to Salmonella typhimurium. Put plainly: Mutagenic activity in Salmonella Typhimurium TA98 assessed as number of revertants at 0.1 ug/plate in presence of Wistar rat S9 liver homogenate. Format: toxicity, organism-based, Liver S9 fraction. Particulars: salmonella enterica subsp. enterica serovar typhimurium. A digest of the protocol:
as §3

Data set [7] concerns Salmonella typhimurium. Description: Mutagenic activity in Salmonella Typhimurium TA98 assessed as number of revertants at 20 ug/plate in presence of Wistar rat S9 liver homogenate. Format: toxicity, organism-based, Liver S9 fraction. Conditions: salmonella enterica subsp. enterica serovar typhimurium. A digest of the protocol: as §2
For data set [8], the system named is Salmonella typhimurium. Put plainly: Mutagenic activity in Salmonella Typhimurium TA100 assessed as number of revertants at 0.1 ug/plate in absence of Wistar rat S9 liver homogenate. Format: toxicity, organism-based. Particulars: salmonella enterica subsp. enterica serovar typhimurium. A digest of the protocol:
as §3

Data set [9] concerns Salmonella typhimurium. Put plainly: Mutagenic activity in Salmonella Typhimurium TA100 assessed as number of revertants at 50 ug/plate in absence of Wistar rat S9 liver homogenate. Format: toxicity, organism-based. Particulars: salmonella enterica subsp. enterica serovar typhimurium. A digest of the protocol: as §3
In data set [10] the test system is Salmonella typhimurium. Description: Mutagenic activity in Salmonella Typhimurium TA100 assessed as number of revertants at 100 ug/plate in absence of Wistar rat S9 liver homogenate. Format: toxicity, organism-based. Conditions: salmonella enterica subsp. enterica serovar typhimurium. Summed up: as §3
For data set [11], the system named is Salmonella typhimurium. Description: Mutagenic activity in Salmonella Typhimurium TA102 assessed as number of revertants at 10 ug/plate in absence of Wistar rat S9 liver homogenate. Format: toxicity, organism-based. Conditions: salmonella enterica subsp. enterica serovar typhimurium. A digest of the protocol:
as §3

The test system of data set [12] is Salmonella typhimurium. Description: Mutagenic activity in Salmonella Typhimurium TA102 assessed as number of revertants at 1 ug/plate in presence of Wistar rat S9 liver homogenate. Particulars: salmonella enterica subsp. enterica serovar typhimurium. Format: toxicity, organism-based, Liver S9 fraction. A digest of the protocol: as §3
Data set [13] deals with Salmonella typhimurium. Description: Mutagenic activity in Salmonella Typhimurium TA102 assessed as number of revertants at 10 ug/plate in presence of Wistar rat S9 liver homogenate. Format: toxicity, organism-based, Liver S9 fraction. Conditions: salmonella enterica subsp. enterica serovar typhimurium. A digest of the protocol:
as §3

Data set [14] deals with Salmonella typhimurium. Put plainly: Bactericidal activity against Salmonella Typhimurium TA98 assessed as viability after 24 hrs in absence of Wistar rat S9 liver homogenate. Format: functional, organism-based. Particulars: Salmonella enterica subsp. enterica serovar Typhimurium. Summed up:
(§4)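 Viability assay: test solution or DMSO was mixed with diluted overnight culture and phosphate buffer (no S9) in top agar with histidine/biotin. The mixture was spread on nutrient agar and incubated 24 h at 37 °C. Colonies were counted to give viable bacteria per mL; positive and negative controls included; triplicate.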

The test system of data set [15] is Salmonella typhimurium. Description: Bactericidal activity against Salmonella Typhimurium TA100 assessed as viability after 24 hrs in absence of Wistar rat S9 liver homogenate. Format: functional, organism-based. Particulars: Salmonella enterica subsp. enterica serovar Typhimurium. Summed up: as §4
The test system of data set [16] is Salmonella typhimurium. Description: Bactericidal activity against Salmonella Typhimurium TA102 assessed as viability after 24 hrs in absence of Wistar rat S9 liver homogenate. Format: functional, organism-based. Particulars: Salmonella enterica subsp. enterica serovar Typhimurium. Summed up: as §4
Data set [17] has as its system Leptinotarsa decemlineata. Put plainly: Antifeedant effect against Leptinotarsa decemlineata assessed as feeding reduction at 10 ug/cm2. Format: functional, organism-based. Summed up: as §1
Data set [18] has as its system Myzus persicae. Put plainly: Insecticidal activity against Myzus persicae assessed as increase in mortality at 100 ug/cm2 observed daily for 4 days. Format: functional, organism-based. A digest of the protocol:
(§5)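 No-choice test: 20 boxes, each with five same-age apterous adult M. persicae (100 insects). Nymphs produced in the first 48 h were separated from adults and kept in similarly treated boxes. Both were observed daily for 4 days for mortality. Analysed by contingency tables and LSD test.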

The subject of data set [19] is Myzus persicae. Description: Insecticidal activity against Myzus persicae assessed as increase in mortality at 50 ug/cm2 observed daily for 4 days. Format: functional, organism-based. A digest of the protocol:
as §5

Data set [20] relates to Spodoptera littoralis. Description: Antifeedant effect against Spodoptera littoralis assessed as feeding reduction at 100 ug/cm2 relative to control. Also on record: scale not given: the % may be the effect or the level left. Format: functional. Summed up: as §1

As for `CCCCCCCCCCCC[C@@H](O)[C@H]1CC[C@H]([C@H](O)CCCC[C@H](O)CCCCC[C@@H](O)CC2=CC(C)OC2=O)O1` (stereo partly specified) [ANNONACIN], the Activity in data set [1] is given as 93%; in the data set on Spodoptera littoralis [3], 3.44 mg; in the data set on Salmonella typhimurium [4], 21; in the data set on Salmonella typhimurium [5], 36; in the data set on Salmonella typhimurium [6], 21; with Salmonella typhimurium [7], 26. In addition, the Activity came out at 142 with Salmonella typhimurium [8]; 85 in the data set on Salmonella typhimurium [9]; 68 in the data set with Salmonella typhimurium [10]; 221 with Salmonella typhimurium [11]; 429 in the data set on Salmonella typhimurium [12]; 430 in the data set on Salmonella typhimurium [13]. Further, the Activity entry with Salmonella typhimurium [14], in the data set on Salmonella typhimurium [15] and in the data set on Salmonella typhimurium [16] was “Non-toxic” throughout. For the same compound, the EC50 in data set [2] is 10 microg/cm2.

On to `CCCCCC[C@H](O)CCC[C@H](O)[C@H]1CC[C@H]([C@H]2CC[C@H]([C@H](O)CCCCCCCCCCCCC3=C[C@H](C)OC3=O)O2)O1` [SQUAMOCIN], for which the Activity entry in data set [17] was “Toxic”; with Spodoptera littoralis [3], 3.36 mg; in the data set with Myzus persicae [18], “Non-toxic”; in the data set with Myzus persicae [19], “Non-toxic”; with Salmonella typhimurium [4] it was 10; in the data set with Salmonella typhimurium [5], 36. The Activity worked out at 39 in the data set on Salmonella typhimurium [6]; 43 in the data set on Salmonella typhimurium [7]; 140 in the data set with Salmonella typhimurium [8]; 39 in the data set on Salmonella typhimurium [9]; 21 in the data set with Salmonella typhimurium [10]; 108 in the data set on Salmonella typhimurium [11]. In addition, the results for the Activity in the data set on Salmonella typhimurium [12], in the data set with Salmonella typhimurium [13] and in the data set with Spodoptera littoralis [20] were 422, 419 and below 40%, respectively.

The record behind these values is ChEMBL document CHEMBL1142626, “Insecticidal and mutagenic evaluation of two annonaceous acetogenins” (J Nat Prod, 2000).
